{
  "source": "ChEMBL document CHEMBL3112587",
  "about": "“Cytotoxic activity assessment, QSAR and docking study of novel bis-carboxamide derivatives of 4-pyrones synthesized by Ugi four-component reaction” (Eur J Med Chem, 2013)",
  "format_in_all_cases": "functional, cell-based",
  "key": {"[1]": {"tested_on": "HL-60", "test": "Cytotoxicity against human HL60 cells after 72 hrs by MTT assay", "summary_of_the_method": "(§1)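 RPMI 1640 with penicillin/streptomycin and 10% FBS (20% for HL-60), 37 °C, 5% CO2. Seeding was 40,000 HL-60 (suspension), 50,000 LS180 or 30,000 MCF-7 (monolayer) cells/ml, overnight. Half the medium was replaced with 3-4 compound concentrations in duplicate (DMSO ≤0.5% final), 72 h, then MTT 0.5 mg/ml for 4 h. Read 570 nm minus 655 nm. IC50 versus untreated control by linear regression, mean ± SD.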"}, "[2]": {"tested_on": "MCF7", "test": "Cytotoxicity against human MCF7 cells after 72 hrs by MTT assay", "summary_of_the_method": "as §1"}, "[3]": {"test": "Cytotoxicity against human LS180 cells after 72 hrs by MTT assay", "summary_of_the_method": "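Seeding was 40,000 HL-60 (suspension), 50,000 LS180 or 30,000 MCF-7 (monolayer) cells/ml, overnight. Half the medium was replaced with 3-4 compound concentrations in duplicate (DMSO ≤0.5% final), 72 h, then MTT 0.5 mg/ml for 4 h. IC50 versus untreated control by linear regression, mean ± SD.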"}, "[4]": {"conditions": "Homo sapiens, HL-60, 72 h, read-out: IC50; call rule not given here"}, "[5]": {"conditions": "Homo sapiens, HL-60, 72 h, read-out: pIC50 (converted)"}, "[6]": {"conditions": "Homo sapiens, MCF7, 72 h, read-out: IC50"}, "[7]": {"conditions": "Homo sapiens, LS180, 72 h, read-out: IC50"}},
  "data": [
    {"smiles": "O=C(NC1CCCCC1)C(c1cc(=O)c(OCc2ccccc2)co1)N(C(=O)c1ccccc1Cl)c1ccccc1", "note": "(stereo unspecified)", "values": [
      {"measurement": "IC50", "setting": "[1]; [4]", "value": 66.2, "unit": "µM"},
      {"measurement": "IC50", "setting": "[1]; [5]", "value": 66.1, "unit": "µM"},
      {"measurement": "IC50", "setting": "[2]; [6]", "value": 84.2, "unit": "µM"},
      {"measurement": "IC50", "setting": "[3]; [7]", "value": 97.3, "unit": "µM"}
    ]},
    {"smiles": "CC(C)(C)NC(=O)C(c1cc(=O)c(OCc2ccccc2)co1)N(C(=O)c1ccccc1)c1ccccc1", "note": "(stereo unspecified)", "values": [
      {"measurement": "IC50", "setting": "[1]; [4]", "value": 57.3, "unit": "µM"},
      {"measurement": "IC50", "setting": "[1]; [5]", "value": 57.5, "unit": "µM"},
      {"measurement": "IC50", "setting": "[2]; [6]", "value": 63.1, "unit": "µM"},
      {"measurement": "IC50", "setting": "[3]; ls180", "value": "Not Active"}
    ]},
    {"smiles": "Cc1ccc(N(C(=O)c2ccccc2Cl)C(C(=O)NC2CCCCC2)c2cc(=O)c(OCc3ccccc3)co2)cc1", "note": "(stereo unspecified)", "values": [
      {"measurement": "IC50", "setting": "[1]; [4]", "value": 12.1, "unit": "µM"},
      {"measurement": "IC50", "setting": "[1]; [5]", "value": 12, "unit": "µM"},
      {"measurement": "IC50", "setting": "[2]; [6]", "value": 56.3, "unit": "µM"},
      {"measurement": "IC50", "setting": "[3]; [7]", "value": 63, "unit": "µM"}
    ]},
    {"smiles": "Cc1ccc(N(C(=O)c2ccccc2Cl)C(C(=O)NC(C)(C)C)c2cc(=O)c(OCc3ccccc3)co2)cc1", "note": "(stereo unspecified)", "values": [
      {"measurement": "IC50", "setting": "[1]; [4]", "value": 42, "unit": "µM"},
      {"measurement": "IC50", "setting": "[1]; [5]", "value": 41.7, "unit": "µM"},
      {"measurement": "IC50", "setting": "[2]; [6]", "value": 53.8, "unit": "µM"},
      {"measurement": "IC50", "setting": "[3]; [7]", "value": 88.3, "unit": "µM"}
    ]},
    {"smiles": "Cc1ccc(N(C(=O)c2ccccc2)C(C(=O)NC2CCCCC2)c2cc(=O)c(OCc3ccccc3)co2)cc1", "note": "(stereo unspecified)", "values": [
      {"measurement": "IC50", "setting": "[1]; [4]", "value": 11.3, "unit": "µM"},
      {"measurement": "IC50", "setting": "[1]; [5]", "value": 11.2, "unit": "µM"},
      {"measurement": "IC50", "setting": "[2]; [6]", "value": 11.2, "unit": "µM"},
      {"measurement": "IC50", "setting": "[3]; [7]", "value": 20.2, "unit": "µM"}
    ]},
    {"smiles": "CCCCc1ccc(N(C(=O)c2ccccc2Cl)C(C(=O)NC(C)(C)C)c2cc(=O)c(OCc3ccccc3)co2)cc1", "note": "(stereo unspecified)", "values": [
      {"measurement": "IC50", "setting": "[1]; [4]", "value": 16.2, "unit": "µM"},
      {"measurement": "IC50", "setting": "[1]; [5]", "value": 16.2, "unit": "µM"},
      {"measurement": "IC50", "setting": "[2]; [6]", "value": 28.6, "unit": "µM"},
      {"measurement": "IC50", "setting": "[3]; [7]", "value": 88.2, "unit": "µM"}
    ]},
    {"smiles": "COc1ccc(N(C(=O)c2ccccc2Cl)C(C(=O)NC(C)(C)C)c2cc(=O)c(OCc3ccccc3)co2)cc1", "note": "(stereo unspecified)", "values": [
      {"measurement": "IC50", "setting": "[1]; [4]", "value": 52.9, "unit": "µM"},
      {"measurement": "IC50", "setting": "[1]; [5]", "value": 52.5, "unit": "µM"},
      {"measurement": "IC50", "setting": "[2]; [6]", "value": 47.2, "unit": "µM"},
      {"measurement": "IC50", "setting": "[3]; [7]", "value": 77.3, "unit": "µM"}
    ]},
    {"smiles": "O=C(NC1CCCCC1)C(c1cc(=O)c(OCc2ccccc2)co1)N(C(=O)c1ccccc1Cl)c1ccc(Cl)cc1", "note": "(stereo unspecified)", "values": [
      {"measurement": "IC50", "setting": "[1]; [4]", "value": 30.5, "unit": "µM"},
      {"measurement": "IC50", "setting": "[1]; [5]", "value": 30.2, "unit": "µM"},
      {"measurement": "IC50", "setting": "[2]; [6]", "value": 168, "unit": "µM"},
      {"measurement": "IC50", "setting": "[3]; ls180", "value": "Not Active"}
    ]},
    {"smiles": "O=C(NC1CCCCC1)C(c1cc(=O)c(OCc2ccccc2)co1)N(C(=O)c1ccccc1)c1ccc(Cl)cc1", "note": "(stereo unspecified)", "values": [
      {"measurement": "IC50", "setting": "[1]; [4]", "value": 14.7, "unit": "µM"},
      {"measurement": "IC50", "setting": "[1]; [5]", "value": 14.8, "unit": "µM"},
      {"measurement": "IC50", "setting": "[2]; mcf7", "value": "Not Active"},
      {"measurement": "IC50", "setting": "[3]; ls180", "value": "Not Active"}
    ]},
    {"smiles": "O=C(NC1CCCCC1)C(c1cc(=O)cc(-c2ccccc2)o1)N(C(=O)c1ccccc1Cl)c1ccccc1", "note": "(stereo unspecified)", "values": [
      {"measurement": "IC50", "setting": "[1]; [4]", "value": 72, "unit": "µM"},
      {"measurement": "IC50", "setting": "[1]; [5]", "value": 72.4, "unit": "µM"},
      {"measurement": "IC50", "setting": "[2]; mcf7", "value": "Not Active"},
      {"measurement": "IC50", "setting": "[3]; ls180", "value": "Not Active"}
    ]},
    {"smiles": "Cc1ccc(N(C(=O)c2ccccc2Cl)C(C(=O)NC2CCCCC2)c2cc(=O)cc(-c3ccccc3)o2)cc1", "note": "(stereo unspecified)", "values": [
      {"measurement": "IC50", "setting": "[1]; [4]", "value": 22.2, "unit": "µM"},
      {"measurement": "IC50", "setting": "[1]; [5]", "value": 22.4, "unit": "µM"},
      {"measurement": "IC50", "setting": "[2]; mcf7", "value": "Not Active"},
      {"measurement": "IC50", "setting": "[3]; ls180", "value": "Not Active"}
    ]},
    {"smiles": "Cc1ccc(N(C(=O)c2ccccc2)C(C(=O)NC(C)(C)C)c2cc(=O)cc(-c3ccccc3)o2)cc1", "note": "(stereo unspecified)", "values": [
      {"measurement": "IC50", "setting": "[1]; [4]", "value": 33, "unit": "µM"},
      {"measurement": "IC50", "setting": "[1]; [5]", "value": 33.1, "unit": "µM"},
      {"measurement": "IC50", "setting": "[2]; [6]", "value": 54.9, "unit": "µM"},
      {"measurement": "IC50", "setting": "[3]; [7]", "value": 122, "unit": "µM"}
    ]},
    {"smiles": "COc1ccc(N(C(=O)c2ccccc2Cl)C(C(=O)NC2CCCCC2)c2cc(=O)cc(-c3ccccc3)o2)cc1", "note": "(stereo unspecified)", "values": [
      {"measurement": "IC50", "setting": "[1]; hl-60", "value": "Not Active"},
      {"measurement": "IC50", "setting": "[2]; mcf7", "value": "Not Active"},
      {"measurement": "IC50", "setting": "[3]; ls180", "value": "Not Active"}
    ]},
    {"smiles": "COc1ccc(N(C(=O)c2ccccc2Cl)C(C(=O)NC(C)(C)C)c2cc(=O)cc(-c3ccccc3)o2)cc1", "note": "(stereo unspecified)", "values": [
      {"measurement": "IC50", "setting": "[1]; [4]", "value": 13.8, "unit": "µM"},
      {"measurement": "IC50", "setting": "[1]; [5]", "value": 13.8, "unit": "µM"},
      {"measurement": "IC50", "setting": "[2]; [6]", "value": 9.1, "unit": "µM"},
      {"measurement": "IC50", "setting": "[3]; [7]", "value": 16.1, "unit": "µM"}
    ]},
    {"smiles": "COc1cccc2c1C(=O)c1c(O)c3c(c(O)c1C2=O)C[C@@](O)(C(=O)CO)C[C@@H]3O[C@H]1C[C@H](N)[C@H](O)[C@H](C)O1", "note": "[DOXORUBICIN]", "values": [
      {"measurement": "IC50", "setting": "[1]; [4]", "value": 0.01, "unit": "µM"}
    ]}
  ]
}
